Measurements from ChEMBL document CHEMBL4346654 (Eur J Med Chem, 2019).
Converted amounts (≈) assume the structure as drawn.

Experiments:
[1] = tested on: Staphylococcus aureus; test: Antibacterial activity against MLS-resistant Staphylococcus aureus PU 32 expressing inducible ermA gene assessed as reduction in microbial growth by CLSI based two-fold broth dilution method; type: functional
[2] = tested on: Streptococcus pneumoniae; test: Antibacterial activity against erythromycin-susceptible Streptococcus pneumoniae ATCC49619 assessed as reduction in microbial growth by CLSI based two-fold broth dilution method; type: functional
[3] = tested on: Streptococcus pneumoniae; test: Bactericidal activity against erythromycin-susceptible Streptococcus pneumoniae ATCC49619 pretreated followed by subculture in absence of compound measured after 24 hrs; type: functional
Method in brief: (§1)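 Isolates were identified by 16S rDNA sequencing. MIC was determined by CLSI-recommended two-fold broth dilution. For MBC, samples from 1–8 fold MIC were transferred to culture medium and subcultured for 24 h without antibiotic.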

[4] = tested on: Haemophilus influenzae; test: Antibacterial activity against azithromycin-susceptible Haemophilus influenzae ATCC 49247 assessed as reduction in microbial growth by CLSI based two-fold broth dilution method; type: functional
[5] = tested on: Streptococcus pneumoniae; test: Antibacterial activity against Streptococcus pneumoniae 07P390 expressing constitutive ermB gene assessed as reduction in microbial growth by CLSI based two-fold broth dilution method; type: functional
[6] = tested on: Streptococcus pneumoniae; test: Antibacterial activity against penicillin-susceptible Streptococcus pneumoniae PU 09 expressing mef gene assessed as reduction in microbial growth by CLSI based two-fold broth dilution method; type: functional
[7] = tested on: Streptococcus pneumoniae; test: Bactericidal activity against penicillin-susceptible Streptococcus pneumoniae PU 09 expressing mef gene pretreated followed by subculture in absence of compound measured after 24 hrs; type: functional; method in brief: as §1
[8] = tested on: Streptococcus pneumoniae; test: Selectivity ratio of MBC to MIC for penicillin-susceptible Streptococcus pneumoniae PU 09 expressing mef gene; type: functional; method in brief: as §1
[9] = tested on: Streptococcus pneumoniae; test: Bactericidal activity against Streptococcus pneumoniae 07P390 expressing constitutive ermB gene pretreated followed by subculture in absence of compound measured after 24 hrs; type: functional; method in brief: as §1
[10] = tested on: Streptococcus pneumoniae; test: Selectivity ratio of MBC to MIC for Streptococcus pneumoniae 07P390 expressing constitutive ermB gene; type: functional; method in brief: as §1
[11] = tested on: Haemophilus influenzae; test: Bactericidal activity against azithromycin-susceptible Haemophilus influenzae ATCC 49247 pretreated followed by subculture in absence of compound measured after 24 hrs; type: functional; method in brief: as §1
[12] = tested on: Haemophilus influenzae; test: Selectivity ratio of MBC to MIC for azithromycin-susceptible Haemophilus influenzae ATCC 49247; type: functional; method in brief: as §1
[13] = tested on: Streptococcus pyogenes; test: Antibacterial activity against MLS-resistant Streptococcus pyogenes 01-968 expressing inducible ermB gene assessed as reduction in microbial growth by CLSI based two-fold broth dilution method; type: functional
[14] = tested on: Streptococcus pyogenes; test: Bactericidal activity against MLS-resistant Streptococcus pyogenes 01-968 expressing inducible ermB gene pretreated followed by subculture in absence of compound measured after 24 hrs; type: functional
Method in brief: (§2)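 MBC assay. Following MIC determination by CLSI standard two-fold broth dilution, samples at 1–8 fold MIC were transferred to fresh culture medium. They were subcultured for 24 h without antibiotic. Isolates were identified by 16S rDNA sequencing. S. aureus ATCC 29213 was used as a control strain.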

[15] = tested on: Streptococcus pyogenes; test: Selectivity ratio of MBC to MIC for MLS-resistant Streptococcus pyogenes 01-968 expressing inducible ermB gene; type: functional
Method in brief: (§3)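 MBC/MIC ratio. MIC was measured by CLSI standard two-fold broth dilution. MBC was measured by transferring samples at 1–8 fold MIC to culture medium and subculturing for 24 h without antibiotic. Isolates were identified by 16S rDNA sequencing.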

[16] = tested on: Staphylococcus aureus; test: Bactericidal activity against MLS/methicillin-resistant Staphylococcus aureus PU 32 expressing inducible ermA gene pretreated followed by subculture in absence of compound measured after 24 hrs; type: functional; method in brief: as §2
[17] = tested on: Staphylococcus aureus; test: Selectivity ratio of MBC to MIC for MLS/methicillin-resistant Staphylococcus aureus PU 32 expressing inducible ermA gene; type: functional; method in brief: as §3
[18] = tested on: Staphylococcus aureus; test: Antibacterial activity against MLS-resistant Staphylococcus aureus PU 20 expressing constitutive ermC gene assessed as reduction in microbial growth by CLSI based two-fold broth dilution method; type: functional
[19] = tested on: Streptococcus pyogenes; test: Antibacterial activity against MLS-resistant Streptococcus pyogenes 12-206 expressing constitutive ermA gene assessed as reduction in microbial growth by CLSI based two-fold broth dilution method; type: functional
[20] = tested on: Streptococcus pyogenes; test: Bactericidal activity against MLS-resistant Streptococcus pyogenes 12-206 expressing constitutive ermA gene pretreated followed by subculture in absence of compound measured after 24 hrs; type: functional; method in brief: as §2
[21] = tested on: Streptococcus pyogenes; test: Selectivity ratio of MBC to MIC for MLS-resistant Streptococcus pyogenes 12-206 expressing constitutive ermA gene; type: functional; method in brief: as §3
[22] = tested on: Streptococcus pyogenes; test: Antibacterial activity against Streptococcus pyogenes 12-207 expressing mef gene assessed as reduction in microbial growth by CLSI based two-fold broth dilution method; type: functional
[23] = tested on: Streptococcus pyogenes; test: Bactericidal activity against Streptococcus pyogenes 12-207 expressing mef gene pretreated followed by subculture in absence of compound measured after 24 hrs; type: functional; method in brief: as §1
[24] = tested on: Streptococcus pyogenes; test: Selectivity ratio of MBC to MIC for Streptococcus pyogenes 12-207 expressing mef gene; type: functional; method in brief: as §1
[25] = tested on: Moraxella catarrhalis; test: Antibacterial activity against erythromycin-susceptible Moraxella catarrhalis 13L332 assessed as reduction in microbial growth by CLSI based two-fold broth dilution method; type: functional
[26] = tested on: Moraxella catarrhalis; test: Bactericidal activity against erythromycin-susceptible Moraxella catarrhalis 13L332 pretreated followed by subculture in absence of compound measured after 24 hrs; type: functional; method in brief: as §1
[27] = tested on: Moraxella catarrhalis; test: Selectivity ratio of MBC to MIC for erythromycin-susceptible Moraxella catarrhalis 13L332; type: functional; method in brief: as §1
[28] = AUCinfinity in Sprague-Dawley rat at 20 mg/kg, po after 0.25 to 24 hrs by LC-MS/MS analysis; type: ADME, organism-based; set-up: dose 20 mg/kg, time infinity, route oral; conditions: Sprague-Dawley, in vivo
Method in brief: (§4)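 Male SD rats were given a single 20 mg/Kg oral dose. Blood was sampled at 0.25, 0.5, 1, 2, 4, 6, 8 and 24 h and centrifuged at 2500 g for 5 min at 4 °C. Drug levels were quantified by LC-MS/MS. t1/2, Cmax, Tmax, CL, MRT and AUC were calculated from the concentration–time data.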

[29] = AUC (0 to t) in Sprague-Dawley rat at 20 mg/kg, po after 0.25 to 24 hrs by LC-MS/MS analysis; type: ADME, organism-based; set-up: time upper 24 hr, dose 20 mg/kg, time lower 0.25 hr, route oral; conditions: in vivo; method in brief: as §4
[30] = Systemic plasma clearance in Sprague-Dawley rat at 20 mg/kg, po after 0.25 to 24 hrs by LC-MS/MS analysis; type: ADME, organism-based; method in brief: as §4
[31] = Half life in Sprague-Dawley rat at 20 mg/kg, po after 0.25 to 24 hrs by LC-MS/MS analysis; type: ADME, organism-based; conditions: in vivo; method in brief: as §4
[32] = MRT in Sprague-Dawley rat at 20 mg/kg, po after 0.25 to 24 hrs by LC-MS/MS analysis; type: ADME, organism-based; conditions: in vivo; method in brief: as §4
[33] = Tmax in Sprague-Dawley rat at 20 mg/kg, po after 0.25 to 24 hrs by LC-MS/MS analysis; type: ADME, organism-based; conditions: in vivo; method in brief: as §4
[34] = Cmax in Sprague-Dawley rat at 20 mg/kg, po after 0.25 to 24 hrs by LC-MS/MS analysis; type: ADME, organism-based; set-up: dose 20 mg/kg, route oral; conditions: in vivo; method in brief: as §4
[35] = biological target: Cytochrome P450 3A4 (Homo sapiens, UniProt P08684); test: Inhibition of CYP3A4 in human liver microsomes assessed as reduction in metabolite formation using midazolam as substrate incubated for 10 mins in presence of NADPH by HPLC based mass spectrometric method; type: ADME
Sequence of Cytochrome P450 3A4 (P08684 whole entry): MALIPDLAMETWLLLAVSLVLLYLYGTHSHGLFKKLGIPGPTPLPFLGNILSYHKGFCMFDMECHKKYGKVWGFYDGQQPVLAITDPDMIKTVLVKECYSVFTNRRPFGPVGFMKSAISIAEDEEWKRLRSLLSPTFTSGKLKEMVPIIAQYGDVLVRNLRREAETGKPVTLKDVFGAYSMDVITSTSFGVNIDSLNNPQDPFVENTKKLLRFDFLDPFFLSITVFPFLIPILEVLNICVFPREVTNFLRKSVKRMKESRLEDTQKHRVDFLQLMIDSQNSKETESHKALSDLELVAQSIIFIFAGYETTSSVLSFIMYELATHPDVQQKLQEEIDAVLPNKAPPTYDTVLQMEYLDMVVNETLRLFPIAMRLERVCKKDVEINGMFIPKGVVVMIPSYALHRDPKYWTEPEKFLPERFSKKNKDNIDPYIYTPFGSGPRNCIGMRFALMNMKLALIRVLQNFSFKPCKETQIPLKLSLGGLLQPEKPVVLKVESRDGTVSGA
Method in brief: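 Human liver microsome CYP3A4 with midazolam substrate in 0.1 M potassium phosphate buffer was prewarmed at 37 °C for 5 min. Compound and 25 mM NADPH solution (stock) were added, then incubated at 37 °C for 10 min. Ketoconazole served as the positive inhibitor. Metabolite was measured by UPLC–triple quadrupole MS as the metabolite/internal standard peak area ratio, and IC50 was derived by curve fitting.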

[36] = tested on: Rattus norvegicus; test: Ratio of test compound half life to telithromycin half life in Sprague-Dawley rat at 20 mg/kg, po after 0.25 to 24 hrs by LC-MS/MS analysis; type: ADME, organism-based; conditions: in vivo
[37] = Ratio of test compound MRT to telithromycin MRT in Sprague-Dawley rat at 20 mg/kg, po after 0.25 to 24 hrs by LC-MS/MS analysis; type: ADME, organism-based; conditions: in vivo
[38] = tested on: Streptococcus pneumoniae; test: Selectivity ratio of MBC to MIC for erythromycin-susceptible Streptococcus pneumoniae ATCC49619; type: functional; method in brief: as §1
[39] = tested on: Staphylococcus aureus; test: Bactericidal activity against MLS-resistant Staphylococcus aureus PU 20 expressing constitutive ermC gene pretreated followed by subculture in absence of compound measured after 24 hrs; type: functional; method in brief: as §2
[40] = tested on: Staphylococcus aureus; test: Selectivity ratio of MBC to MIC for MLS-resistant Staphylococcus aureus PU 20 expressing constitutive ermC gene; type: functional; method in brief: as §3

| Structure (SMILES) | MIC [1] [µg/mL] | MIC [2] [µg/mL] | MBC [3] [µg/mL] | MIC [4] [µg/mL] | MIC [5] [µg/mL] | MIC [6] [µg/mL] | MBC [7] [µg/mL] | Selectivity ratio [8] | MBC [9] [µg/mL] | Selectivity ratio [10] | MBC [11] [µg/mL] | Selectivity ratio [12] | MIC [13] [µg/mL] | MBC [14] [µg/mL] | Selectivity ratio [15] | MBC [16] [µg/mL] | Selectivity ratio [17] | MIC [18] [µg/mL] | Selectivity ratio [38] | MBC [39] [µg/mL] | also measured |
| --- | --- | --- | --- | --- | --- | --- | --- | --- | --- | --- | --- | --- | --- | --- | --- | --- | --- | --- | --- | --- | --- |
| CC[C@H]1OC(=O)[C@@](C)(F)C(=O)[C@H](C)[C@@H](O[C@@H]2O[C@H](C)C[C@H](N(C)C)[C@H]2O)[C@](C)(OC/C=C/c2ccc3c(c2)c(=O)c(C(N)=O)cn3C2CC2)C[C@@H](C)/C(=N\OC)[C@H](C)[C@H]2OC(=O)O[C@@]21C | 0.25 | ≤ 0.008 | ≤ 0.008 | 16 | ≤ 0.008 | 0.5 | 0.5 (≈ 0.548 µM) | 1 | > 0.062 | >8 | 32 (≈ 35 µM) | 2 | ≤ 0.002 | > 0.016 | >8 | > 2 | >8 | > 256 |  |  | MIC [19]: 0.016 µg/mL; MBC [20]: > 0.125 µg/mL; Selectivity ratio [21]: >8; MIC [22]: 0.062 µg/mL; MBC [23]: 0.125 µg/mL (≈ 0.137 µM); Selectivity ratio [24]: 2; MIC [25]: 0.5 µg/mL; MBC [26]: 4 µg/mL (≈ 4.38 µM); Selectivity ratio [27]: 8; AUC(0-inf) [28]: 4770 ng·h/mL; AUC(0-t) [29]: 4600 ng·h/mL; CL/F [30]: 80.8 mL/min/kg; half-life [31]: 4.34 h; MRT [32]: 8.32 h; Tmax [33]: 6.67 h; Cmax [34]: 369 ng/mL; IC50 [35]: 14.9 µM; Ratio [36]: 2.5 to 3.6; Ratio [37]: 2.3 to 2.6 |
| CC[C@H]1OC(=O)[C@@](C)(F)C(=O)[C@H](C)[C@@H](O[C@@H]2O[C@H](C)C[C@H](N(C)C)[C@H]2O)[C@](C)(OC/C=C/c2ccc3c(c2)c(=O)c(C(=O)O)cn3C2CC2)C[C@@H](C)/C(=N\OC)[C@H](C)[C@H]2OC(=O)O[C@@]21C | 0.25 | 0.125 | 0.25 (≈ 0.274 µM) | 2 | 1 | 2 | 2 (≈ 2.19 µM) | 1 | 8 (≈ 8.75 µM) | 8 | 4 (≈ 4.38 µM) | 2 | 0.031 | 0.25 (≈ 0.274 µM) | 8 | 2 (≈ 2.19 µM) | 8 | 64 | 2 | 128 (≈ 140 µM) | Selectivity ratio [40]: 2 |
| CC[C@H]1OC(=O)[C@@](C)(F)C(=O)[C@H](C)[C@@H](O[C@@H]2O[C@H](C)C[C@H](N(C)C)[C@H]2O)[C@](C)(OC)C[C@@H](C)/C(=N\OCC#Cc2ccc3c(c2)c(=O)c(C(=O)O)cn3C2CC2)[C@H](C)[C@H]2OC(=O)O[C@@]21C | 1 | 0.25 | 0.5 (≈ 0.548 µM) | 8 | 4 | 2 | 4 (≈ 4.39 µM) | 2 | 32 (≈ 35.1 µM) | 8 | 16 (≈ 17.5 µM) | 2 | 0.25 | 2 (≈ 2.19 µM) | 8 | 4 (≈ 4.39 µM) | 4 | 32 | 2 | 128 (≈ 140 µM) | Selectivity ratio [40]: 4 |
